Assay outcomes (PubChem)
TAAR1 antag – antagonists of human TAAR1; Q96RJ0; CHO RD-HGA16 TAAR1, Fluo-8 calcium fluorescence, antagonist; inhibition, % at 3 µM; 360,000 compounds, 1.5% hits; AID 624466;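 active = inhibition above a per-plate cutoff, the mean inhibition of test compounds on that plate plus 3 SD, cut at about 49% in these data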;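 also: 0% = DMSO plus EC80 beta-PEA response and 100% = DMSO alone without agonist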
Target sequence (Q96RJ0 whole entry, looked up): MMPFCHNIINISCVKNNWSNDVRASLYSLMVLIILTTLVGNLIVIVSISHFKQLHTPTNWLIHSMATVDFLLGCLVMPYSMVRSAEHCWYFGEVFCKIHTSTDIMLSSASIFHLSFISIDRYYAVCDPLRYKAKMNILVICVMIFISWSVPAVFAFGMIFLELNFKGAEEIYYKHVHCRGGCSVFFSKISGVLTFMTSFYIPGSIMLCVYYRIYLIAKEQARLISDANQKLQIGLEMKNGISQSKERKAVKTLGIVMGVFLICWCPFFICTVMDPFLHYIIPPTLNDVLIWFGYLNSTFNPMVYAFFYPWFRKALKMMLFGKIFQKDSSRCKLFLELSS
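Assay system: CHO-derived RD-HGA16 cells stably expressing human TAAR1 plus Gα16. Timing: 140 s kinetic read after compound, 140 s after agonist. Technique: kinetic Fluo-8 calcium fluorescence measurement. Measure: % inhibition of agonist calcium response.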
V1aR counter – V1a receptor agonism, counter-screen for OXTR agonists; 320,000 compounds, 0.25% hits; CHO-V1R cells, Fluo-8 calcium fluorescence, agonist mode; 0% DMSO, 100% 3 nM vasopressin; activation, % at 3 µM; P37288;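 active = activation above the mean activation of all tested compounds plus 3 SD, per screening run, cut at about 20% in these data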;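 also: signal is peak over basal fluorescence ratio across a 100 second FLIPR read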
Target sequence (P37288 whole entry, looked up): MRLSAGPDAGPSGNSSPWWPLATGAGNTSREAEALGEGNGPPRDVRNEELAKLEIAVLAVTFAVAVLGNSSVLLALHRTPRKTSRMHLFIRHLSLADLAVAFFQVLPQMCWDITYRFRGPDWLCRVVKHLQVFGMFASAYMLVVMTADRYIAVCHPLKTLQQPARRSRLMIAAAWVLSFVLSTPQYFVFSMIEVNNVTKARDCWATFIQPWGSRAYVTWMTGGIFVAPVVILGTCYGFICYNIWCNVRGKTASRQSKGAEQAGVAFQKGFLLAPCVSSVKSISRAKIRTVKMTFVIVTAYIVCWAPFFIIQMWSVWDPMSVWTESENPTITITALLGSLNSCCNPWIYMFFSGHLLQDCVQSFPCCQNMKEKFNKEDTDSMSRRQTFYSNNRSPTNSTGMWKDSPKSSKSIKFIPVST
OXTR potentiator – potentiates the human oxytocin receptor response; CHO-OTR cells, Fluo-8 calcium fluorescence, potentiator mode; 0% = oxytocin EC15, 100% = EC100; activation, % at 3 µM; 320,000 compounds, 0.061% hits; AID 2445;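 active = activation above that plate's cutoff, the mean activation of tested compounds plus 3 SD, cut at about 6.6% in these data, passing the limit was not always enough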;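 also: 100% uses oxytocin at 75 nM as the full agonist control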
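Material: human OTR in CHO cells. Compound: 3.0 µM, one dose. Timing: compound 6 min at room temperature before oxytocin, 100 s read. Evaluation: % activation of max/min ratio relative to oxytocin controls. Replication: single well per compound, singlicate. Signal: Fluo-8 calcium dye fluorescence.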
OXTR agonist – activates the human oxytocin receptor; 320,000 compounds, 0.32% hits; CHO-OTR cells, Fluo-8 calcium fluorescence; normalized: DMSO 0%, oxytocin 100%; P30559; activation, % at 3 µM;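 active = activation above the mean of all tested compounds plus 3 SD, cutoff set per screening run, cut at about 20% in these data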;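 also: peak over basal fluorescence ratio from a 100 s FLIPR kinetic read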
TAAR1 ag – agonists of human TAAR1; Q96RJ0; CHO RD-HGA16 TAAR1, Fluo-8 calcium fluorescence; vehicle wells 0%, saturating PEA agonist 100%; activation, % at 3 µM; 360,000 compounds, 0.99% hits; AID 624467;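 active = activation above the mean activation of all test compounds in the run plus 3 SD, cut at about 38% in these data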
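Signal – calcium-sensitive Fluo-8 signal, excitation 470-495, emission 515-575 nm · System – RD-HGA16 (CHO) cells co-expressing Gα16 and hTAAR1 · Incubation – 17-24 h seeding, 75 min 37 °C dye, 30 min RT · Compound dosing – 3 µM single concentration · Repeats – no replicates (n 1)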
TAAR1 nonsel count – nonselective antagonist in TAAR1 antagonist counter-screen; shares compounds with TAAR1 antag; counterscreen cell line, calcium fluorescence, antagonist mode; inhibition, % at 3 µM; 2,400 compounds, 77% hits; in the data active = inhibition above about 22%;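 also: CHO-Ga16 host cells stimulated with ATP at an EC80 level; 0% = agonist EC80 plus vehicle and 100% = vehicle without agonist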
TAAR1 antag conf – human TAAR1 antagonism, confirmed; inhibition, % at 3 µM; AID 651785; TAAR1-expressing cells, fluorescence antagonist read-out; 2,400 compounds, 40% hits; shares compounds with TAAR1 antag; in the data active = inhibition above about 49%;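 also: CHO-Ga16 host cells challenged with agonist PEA near its EC80; 0% = agonist at EC80 plus vehicle and 100% = vehicle with no agonist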
Ga16 ag counter – nonselective Ga16 agonism, counter-screen; shares compounds with TAAR1 antag; Ga16-expressing cells, calcium fluorescence, agonist counterscreen; activation, % at 3 µM; 2,400 compounds, 18% hits; AID 651953; in the data active = activation above about 12%;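 also: 0% = vehicle wells and 100% = saturating stimulus response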
TAAR1 ag count – counter-screen for human TAAR1 antagonists: TAAR1 agonists | shares compounds with TAAR1 antag | hTAAR1 cell line, fluorescence activation, agonist mode | activation, % at 3 µM | 2,400 compounds, 2% hits; in the data active = activation above about 37%;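 also: CHO cells stably expressing TAAR1 with calcium dye readout; 0% = DMSO vehicle and 100% = full agonist response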
Starred values were filed as active, the others as inactive; · = not tested or not shown. Compounds with a hit are over-represented: about 2.3% of the library has one in this group of screens.

SMILES | TAAR1 antag | V1aR counter | OXTR potentiator | OXTR agonist | TAAR1 ag | TAAR1 nonsel count | TAAR1 antag conf | Ga16 ag counter | TAAR1 ag count
NS(=O)(=O)c1ccc(CCNC(=O)c2ccc3c(c2)N(Cc2ccccc2)CCS3)cc1 | 82.6* | 2.4 | -12.6 | 3.7 | 7.6 | 38.8* | 61.8* | 7.7 | 7.3
COc1ccccc1CC(=O)Nc1nc(-c2ccc(F)c(F)c2)cs1 | 51.1* | 2.9 | -9.0 | 0.0 | -0.7 | 22.2* | 40.4 | 9.5 | 13.3
O=C(c1ccc(Cl)cc1)N1CCN(C(=O)C2CCCCC2)CC1 | -15.5 | 2.3 | 1.0 | 0.8 | 6.9 | · | · | · | ·
COc1cccc(NC(=O)CN(C)CC(=O)NCc2ccc(F)cc2)c1 | -14.8 | 0.4 | -6.9 | 0.2 | 7.5 | · | · | · | ·
CCN(CC)S(=O)(=O)c1ccc(S(=O)(=O)N(CC(=O)Nc2ccccc2)Cc2ccco2)cc1 | 62.2* | 6.7 | -11.7 | 8.2 | 16.6 | 31.3* | 53.3* | 8.8 | 8.5
Cc1cc(C)c2sc(N(CCCN(C)C)C(=O)c3ccc(S(=O)(=O)N(C)Cc4ccccc4)cc3)nc2c1 | 50.0* | 2.2 | -10.1 | 11.3 | 34.7 | 39.1* | 40.1 | 26.2* | 46.4*
CC(=O)c1ccc(N2CCN(C(=O)CCCn3c(=O)[nH]c4ccsc4c3=O)CC2)cc1 | 17.0 | 1.4 | -6.5 | 1.5 | 2.2 | · | · | · | ·
CC(=O)c1ccc(N2CCN(C(=O)CCCn3c(=O)[nH]c4ccc(Br)cc4c3=O)CC2)cc1 | 66.7* | 5.9 | -8.2 | 3.6 | 8.2 | 36.6* | 53.7* | 10.7 | 5.5
CC(C)(C)NC(=O)c1cccc(NC(=O)c2ccc3c(c2)C(=O)N(C(C)(C)C)C3=O)c1 | 85.0* | 7.8 | -14.0 | 2.4 | 21.3 | 38.4* | 64.9* | 13.0* | 10.8
COc1ccc(N(CC(=O)NCCSc2ccc(C)cc2)S(=O)(=O)c2ccccc2)c(OC)c1 | 68.5* | 3.0 | -14.2 | 3.3 | 9.3 | 21.8* | 51.5* | 9.5 | 10.8
CCN(CC(=O)Nc1ccc(OC)cc1)C(=O)c1ccc(N2C(=O)CCC2=O)cc1 | -5.5 | -0.3 | -5.9 | 0.3 | 5.0 | · | · | · | ·
CCC1CN(C(=O)N2CCC(C(=O)NCc3ccccc3OC)CC2)c2cc(C)ccc2O1 (stereo not given) | 53.6* | 4.3 | -8.7 | 2.8 | 12.6 | 28.6* | 44.2 | 9.6 | 10.5
O=C(c1cc(NC(=O)C23CC4CC(CC(C4)C2)C3)cc(NC(=O)C23CC4CC(CC(C4)C2)C3)c1)N1CCCCC1 | · | 5.5 | -23.7 | 6.6 | · | · | · | · | ·
COc1cccc(N2CCN(CC(=O)C34CC5CC(CC(C5)C3)C4)CC2)c1 | 13.2 | -0.7 | -9.5 | -0.8 | 3.7 | · | · | · | ·
Nc1ncnc2nc(N3CCN(C(=O)c4ccccc4)CC3)[nH]c12 | 102.3* | 0.2 | -9.5 | 0.6 | -5.9 | 5.7 | 3.7 | 3.7 | 4.4
CC(=O)C1=C(c2ccccc2)NC(=O)NC1c1ccc(O)c(O)c1 (stereo not given) | -8.9 | 1.4 | -11.2 | -0.2 | 1.1 | · | · | · | ·
COc1ccc(Nc2nc(C(=O)N3CCc4cc(OC)c(OC)cc4C3)cs2)cc1 | 56.6* | -0.7 | -1.3 | -2.1 | 1.5 | 22.4* | 32.3 | 4.5 | -0.5
COc1ccc2[nH]c(=O)c(CN(Cc3nnnn3Cc3ccco3)C3CCCCC3)cc2c1 | 67.2* | -0.9 | -16.6 | -1.3 | 25.4 | 28.0* | 51.1* | 11.6* | 17.5
CCN1CCCC1CNCc1cccc(OC)c1OCc1ccc(F)cc1 (stereo not given) | -1.4 | -0.3 | -1.6 | 0.5 | 0.3 | · | · | · | ·
O=C(CN1CCN(S(=O)(=O)c2ccc(F)c(F)c2)CC1)Nc1ccccc1C(=O)NC1CC1 | 48.9* | 2.5 | -3.9 | 1.9 | 13.8 | 21.6* | 35.0 | 5.4 | 10.7
Cc1ccc(CNC(=O)C2COc3ccccc3O2)cc1 (stereo not given) | -16.4 | -1.3 | -8.4 | -1.7 | 0.6 | · | · | · | ·
CCOc1cc(/C=N/NC(=O)c2cc(-c3cccc(OC)c3)nc3ccccc23)ccc1O | 75.9* | 0.6 | -18.4 | -2.4 | 8.0 | 13.6 | 46.2 | 8.3 | 7.6
COc1cc(/C=N/Nc2nc(-c3ccc(S(=O)(=O)N(C)C)cc3)cs2)ccc1O | 69.1* | 2.8 | -26.9 | 3.9 | 17.4 | 30.1* | 42.9 | 11.5 | 13.2
O=C(c1cccc(S(=O)(=O)NCc2ccccc2)c1)N1CCN(c2cccc(C(F)(F)F)c2)CC1 | 13.8 | 4.3 | -13.9 | 1.5 | 0.7 | · | · | · | ·
COc1ccc(NC(=O)Nc2nc(C(N)CC(C)C)cs2)cc1 (stereo not given) | 2.2 | · | · | · | 4.7 | · | · | · | ·
SMILES | TAAR1 antag | V1aR counter | OXTR potentiator | OXTR agonist | TAAR1 ag | TAAR1 nonsel count | TAAR1 antag conf | Ga16 ag counter | TAAR1 ag count
Cc1cccc(C)c1NC(=O)CNc1ccccc1 | -12.3 | 0.5 | 0.8 | 2.2 | 1.8 | · | · | · | ·
O=C(Cc1cccs1)NCc1cccc(F)c1 | -8.8 | 1.2 | -15.7 | -0.7 | 11.2 | · | · | · | ·
CC(=O)c1ccc(NC(=O)COc2ccccc2C(=O)Nc2ccccc2)cc1 | 73.3* | 7.0 | -14.0 | 8.6 | 11.8 | 45.0* | 67.1* | 14.6* | 11.2
COc1ccc(N=C2C(=O)Nc3ccc(C)c(Br)c32)cc1 | 8.9 | 0.0 | 4.0 | -0.9 | -2.5 | · | · | · | ·
CCOc1ccc(NC(=O)CNC(=O)c2nn(-c3ccc(OC)c(OC)c3)c(=O)c3ccccc23)cc1 | 46.4 | 4.2 | -11.1 | 2.7 | 21.2 | · | · | · | ·
COc1ccc(Br)cc1/C(C)=N/NC1=NCCN1 | -3.0 | 5.8 | -13.6 | 9.2 | 17.6 | · | · | · | ·
CC(C)(C)OC(=O)C[C@H]1C/C=C\C[C@H](CC(=O)N(CCO)Cc2ccccc2)C(=O)N[C@@H](c2ccccc2)COC1=O | 55.9* | 0.3 | -8.0 | -1.0 | 21.5 | 30.4* | 44.0 | 9.3 | 5.5
CCc1ccccc1NC(=O)CSc1nc2ccccc2n1CC(=O)N1CCCC1 | -9.2 | 11.6 | -5.0 | 1.2 | 6.2 | · | · | · | ·
COC(=O)c1cccc(NC(=O)c2ccc3c(c2)C(=O)N(C(C)(C)C)C3=O)c1 | 64.8* | 2.5 | -12.2 | -2.1 | 11.2 | 37.8* | 63.2* | 9.3 | 6.3
COc1cccc(C(=O)Nc2ccc3c(c2)CCCN3C(=O)c2cccs2)c1OC | 50.1* | 1.3 | -9.6 | -2.0 | 2.4 | 24.0* | 39.3 | 6.5 | 7.9
C=CCN(c1ccc(C(=O)NC(C)C)cc1)S(C)(=O)=O | 5.8 | -0.1 | -5.3 | -0.6 | 0.1 | · | · | · | ·
